Reference: ChEMBL document CHEMBL3120102, “Structure-based design, synthesis and biological evaluation of novel anthra[1,2-d]imidazole-6,11-dione homologues as potential antitumor agents” (2013)

Tests used:
Assay type in all cases: functional
OVCAR-3 = assay: Cytotoxicity against human OVCAR3 cells assessed as cell growth at 10 uM after 48 hrs by SRB assay; details: OVCAR-3, 48 h, read-out: Activity
In short: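 First stage of the NCI 60 human tumour cell line screen: a single dose is tested against every line. Cell growth is read as cellular protein by sulforhodamine B colorimetry after 48 h of drug exposure, with reference to a time-zero control and to untreated plates.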

[1] = Cytotoxicity against human Hs578T cells assessed as cell growth at 10 uM after 48 hrs by SRB assay; details: Hs-578T, read-out: Activity
TK-10 = assay: Cytotoxicity against human TK10 cells assessed as growth inhibition after 48 hrs by SRB assay
In short: (§1)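 NCI 60-cell-line screen, two stages. Five-dose testing at […]. Cellular protein measured by sulforhodamine B colorimetry after 48 h drug exposure. A time-zero control and drug-free plates are used to derive GI50, TGI and LC50 from dose-response curves plotted as log10 concentration per cell line.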

SK-MEL-28 = assay: Cytotoxicity against human SK-MEL-28 cells assessed as growth inhibition after 48 hrs by SRB assay
In short: (§2)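 NCI 60-cell-line screen, five-dose stage: each cell line exposed for 48 h to five concentrations spanning five log steps; cellular protein measured by sulforhodamine B colorimetry. A time-zero cell control and plates without drug are used to derive GI50, TGI and LC50 from log-concentration dose-response curves.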

MOLT-4 = assay: Cytotoxicity against human MOLT4 cells assessed as growth inhibition after 48 hrs by SRB assay; in short: as §2
SR = assay: Cytotoxicity against human SR cells assessed as growth inhibition after 48 hrs by SRB assay; in short: as §1
OVCAR-8 = assay: Cytotoxicity against human OVCAR8 cells assessed as growth inhibition after 48 hrs by SRB assay; in short: as §2
DU-145 = assay: Cytotoxicity against human DU145 cells assessed as growth inhibition after 48 hrs by SRB assay
In short: (§3)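 NCI 60-cell-line five-dose screen at […]. Drug exposure was 48 h, followed by sulforhodamine B protein staining. GI50, TGI and LC50 were calculated against a time-zero control and untreated plates, with dose–response curves plotted from log10 concentration.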

SF-295 = assay: Cytotoxicity against human SF295 cells assessed as growth inhibition after 48 hrs by SRB assay; in short: as §2
NCI-H226 = assay: Cytotoxicity against human NCI-H226 cells assessed as growth inhibition after 48 hrs by SRB assay; in short: as §2
SW-620 = assay: Cytotoxicity against human SW620 cells assessed as growth inhibition after 48 hrs by SRB assay; in short: as §1
A549 = assay: Cytotoxicity against human A549 cells assessed as growth inhibition after 48 hrs by SRB assay; in short: as §3
SK-MEL-5 = assay: Cytotoxicity against human SK-MEL-5 cells assessed as growth inhibition after 48 hrs by SRB assay; in short: as §2
ACHN = assay: Cytotoxicity against human ACHN cells assessed as growth inhibition after 48 hrs by SRB assay; in short: as §3
NCI-H460 = assay: Cytotoxicity against human NCI-H460 cells assessed as growth inhibition after 48 hrs by SRB assay; in short: as §2
HL-60(TB) = assay: Cytotoxicity against human HL-60(TB) cells assessed as growth inhibition after 48 hrs by SRB assay
In short: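 NCI 60-cell panel five-concentration stage (0.01, 0.1, 1, 10, 100) in HL-60(TB). Cellular protein was measured by sulforhodamine B colorimetry after 48 h of exposure. A time-zero cell control and untreated plates allowed calculation of GI50, TGI and LC50. These were read from log10 concentration dose-response curves.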

786-0 = assay: Cytotoxicity against human 786-0 cells assessed as growth inhibition after 48 hrs by SRB assay; in short: as §3
SK-MEL-2 = assay: Cytotoxicity against human SK-MEL-2 cells assessed as growth inhibition after 48 hrs by SRB assay; in short: as §2
SF-539 = assay: Cytotoxicity against human SF539 cells assessed as growth inhibition after 48 hrs by SRB assay; in short: as §2
SNB-75 = assay: Cytotoxicity against human SNB75 cells assessed as growth inhibition after 48 hrs by SRB assay; in short: as §1
RPMI-8226 = assay: Cytotoxicity against human RPMI8226 cells assessed as growth inhibition after 48 hrs by SRB assay; in short: as §2
[2] = (§4) Cytotoxicity against human UO31 cells assessed as growth inhibition after 48 hrs by SRB assay; details: UO-31, 48 h; in short: as §1
UO-31 = assay: as §4; in short: as §1
[3] = (§5) Cytotoxicity against human Hs578T cells assessed as growth inhibition after 48 hrs by SRB assay; details: Hs-578T; in short: as §3
Hs-578T = assay: as §5; in short: as §3
NCI-H522 = assay: Cytotoxicity against human NCI-H522 cells assessed as growth inhibition after 48 hrs by SRB assay; in short: as §2
[4] = (§6) Cytotoxicity against human UACC257 cells assessed as growth inhibition after 48 hrs by SRB assay; details: UACC-257, 48 h; in short: as §1
UACC-257 = assay: as §6; in short: as §1
[5] = read-out: LC50 (the source's name)

Question: For `O=C1c2ccccc2C(=O)c2c1ccc1[nH]c(=S)[nH]c21`, which growth at 10 µM (OVCAR-3) is on record?
Answer: 86.9%

Question: And the growth at 10 µM [1]?
Answer: 104%

Question: What does the source list for `O=C1c2ccccc2C(=O)c2c1ccc1nc(SCCN3CCCC3)[nH]c21`?
Answer: growth inhibition (GI) (TK-10): Dose-dependent effect; GI50 (TK-10; TK-10, 48 h): 4.22 µM; LC50 (TK-10; TK-10, 48 h): 46.8 µM; TGI (TK-10; TK-10, 48 h): 19.1 µM; growth inhibition (GI) (SK-MEL-28): Dose-dependent effect; GI50 (SK-MEL-28; SK-MEL-28, 48 h): 2.2 µM; LC50 (SK-MEL-28; SK-MEL-28, 48 h): 9.08 µM; TGI (SK-MEL-28; SK-MEL-28, 48 h): 4.47 µM; growth inhibition (GI) (MOLT-4): Dose-dependent effect; GI50 (MOLT-4; MOLT-4, 48 h): 1.51 µM; LC50 (50% lethal concentration) (MOLT-4; MOLT-4, 48 h): 19.1 µM; TGI (MOLT-4; MOLT-4, 48 h): 4.29 µM; GI50 (SR): 1.48 µM; LC50 (50% lethal concentration) (SR): 86.3 µM; TGI (SR): 4.19 µM; growth inhibition (GI) (SR): Dose-dependent effect; growth inhibition (GI) (OVCAR-8): Dose-dependent effect; GI50 (OVCAR-8; OVCAR-8, 48 h): 6.38 µM; LC50 (OVCAR-8; OVCAR-8, 48 h): > 100 µM; TGI (OVCAR-8; OVCAR-8, 48 h): 30.4 µM; growth inhibition (GI) (DU-145): Dose-dependent effect; GI50 (DU-145; DU-145, 48 h): 3.42 µM; TGI (DU-145; DU-145, 48 h): 14.9 µM; CC50 (DU-145; DU-145, 48 h, read-out: LC50 (the source's name)): 39.6 µM; growth inhibition (GI) (SF-295): Dose-dependent effect; GI50 (SF-295; SF-295, 48 h): 14.2 µM; LC50 (SF-295; SF-295, 48 h): 60.9 µM; TGI (SF-295; SF-295, 48 h): 29.4 µM; growth inhibition (GI) (NCI-H226): Dose-dependent effect; TGI (NCI-H226; NCI-H226, 48 h): 36.6 µM; growth inhibition (GI) (SW-620): Dose-dependent effect; GI50 (SW-620; SW-620, 48 h): 1.94 µM; LC50 (SW-620; SW-620, 48 h): 19.7 µM; TGI (SW-620; SW-620, 48 h): 5.09 µM; growth inhibition (GI) (A549): Dose-dependent effect; GI50 (A549; A549, 48 h): 3.8 µM; TGI (A549; A549, 48 h): 15 µM; growth inhibition (GI) (SK-MEL-5): Dose-dependent effect; GI50 (SK-MEL-5; SK-MEL-5, 48 h): 12.9 µM; LC50 (concentration killing 50% of cells relative to time zero) (SK-MEL-5; SK-MEL-5, 48 h): 54.8 µM; TGI (SK-MEL-5; SK-MEL-5, 48 h): 26.6 µM; GI50 (ACHN): 2.34 µM; TGI (ACHN): 16.5 µM; growth inhibition (GI) (ACHN): Dose-dependent effect; CC50 (ACHN; [5]): 41.1 µM; growth inhibition (GI) (NCI-H460): Dose-dependent effect; TGI (NCI-H460; NCI-H460, 48 h): 4.77 µM; growth inhibition (GI) (HL-60(TB)): Dose-dependent effect; GI50 (HL-60(TB); HL-60, 48 h): 1.13 µM; LC50 (HL-60(TB); HL-60, 48 h): 57.6 µM; TGI (HL-60(TB); HL-60, 48 h): 11.9 µM; growth inhibition (GI) (786-0): Dose-dependent effect; GI50 (786-0; 786-0, 48 h): 11.7 µM; LC50 (concentration causing 50% net cell kill) (786-0; 786-0, 48 h): 54.7 µM; TGI (786-0; 786-0, 48 h): 25.3 µM; growth inhibition (GI) (SK-MEL-2): Dose-dependent effect; GI50 (SK-MEL-2; SK-MEL-2, 48 h): 17.1 µM; LC50 (50% lethal concentration) (SK-MEL-2; SK-MEL-2, 48 h): 63.5 µM; TGI (SK-MEL-2; SK-MEL-2, 48 h): 32.9 µM; growth inhibition (GI) (SF-539): Dose-dependent effect; GI50 (SF-539; SF-539, 48 h): 6.79 µM; TGI (SF-539; SF-539, 48 h): 20.2 µM; CC50 (SF-539; SF-539, 48 h, read-out: LC50 (the source's name)): 47.4 µM; growth inhibition (GI) (SNB-75): Dose-dependent effect; GI50 (SNB-75; SNB-75, 48 h): 12.3 µM; LC50 (SNB-75; SNB-75, 48 h): 51.5 µM; TGI (SNB-75; SNB-75, 48 h): 25.2 µM; growth inhibition (GI) (RPMI-8226): Dose-dependent effect; GI50 (RPMI-8226; RPMI-8226, 48 h): 1.79 µM; LC50 (concentration causing 50% net cell kill) (RPMI-8226; RPMI-8226, 48 h): 15.4 µM; TGI (RPMI-8226; RPMI-8226, 48 h): 4.31 µM; GI50 [2]: 2.08 µM; LC50 [2]: 44.9 µM; TGI [2]: 15.8 µM; growth inhibition (GI) (UO-31): Dose-dependent effect; GI50 [3]: 6.24 µM; TGI [3]: 25.8 µM; CC50 [3, 5]: 79.9 µM; growth inhibition (GI) (Hs-578T): Dose-dependent effect; growth inhibition (GI) (NCI-H522): Dose-dependent effect; TGI (NCI-H522; NCI-H522, 48 h): 32.5 µM; GI50 [4]: 18 µM; LC50 [4]: 56.8 µM; TGI [4]: 31.9 µM; growth inhibition (GI) (UACC-257): Dose-dependent effect
